Columns and labels:
[1] = Antiepileptic activity in male CF1 mice 4 hr after administration measured in neurological toxicity (Tox) test at a dose of 100 mg/kg (no. of animals treated /protected); activity value is 0/4; type: functional, Mus musculus
[2] = Time of peak anticonvulsant effect in CF1 mice; type: functional, Mus musculus
Method in brief: (§1)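 Male CF1 mice (ca. 24–34 g), compound in 0.5% methylcellulose suspension given ip or po; time (h) at which MES protection (against tonic hind limb extension) peaked was recorded and used for ED50 determination.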

[3] = Antiepileptic activity in male CF1 mice 4 hr after administration measured in maximum electroshock seizure(MES) test at a dose of 100 mg/kg (no. of animals treated /protected); activity value is 0/3; type: functional, Mus musculus
[4] = Antiepileptic activity in male CF1 mice 30 min after administration measured in subcutaneous pentylenetetrazole (scMet) test at a dose of 100 mg/kg (no. of animals treated /protected); activity value is 0/1; type: functional, Mus musculus
[5] = Time of peak neurotoxic effect in CF1 mice; type: ADME; details: mouse, in vivo
Method in brief: (§2)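 Male CF1 mice (ca. 24–34 g), compound ip in 0.5% methylcellulose suspension; neurological deficit assessed by rotorod test, time (h) of peak neurotoxic effect recorded for TD50 determination.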

[6] = (§3) Dose producing neurotoxic effects in 50% of the CF1 mice after intraperitoneal administration.; type: functional; details: Mus musculus, ip; read-out: ED50 (the source's name)
Method in brief: (§4)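 Phase II quantification in CF1 male mice (ca. 24–34 g), dosing ip or po in 0.5% methylcellulose suspension. ED50 is protection from tonic hind limb extension in MES. TD50 is rotorod neurotoxicity. Both were read at time of peak effect and derived by Litchfield–Wilcoxon with 95% confidence limits.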

[7] = Antiepileptic activity in male CF1 mice 30 min after administration measured in maximum electroshock seizure(MES) test at a dose of 300 mg/kg (no. of animals treated /protected); activity value is 1/1; type: functional, Mus musculus
[8] = Antiepileptic activity in male CF1 mice 30 min after administration measured in maximum electroshock seizure(MES) test at a dose of 100 mg/kg (no. of animals treated /protected); activity value is 2/3; type: functional, Mus musculus
[9] = Antiepileptic activity in male CF1 mice 4 hr after administration measured in subcutaneous pentylenetetrazole (scMet) test at a dose of 100 mg/kg (no. of animals treated /protected); activity value is 0/1; type: functional, Mus musculus
[10] = Oral dose producing neurotoxic effects in 50% of rats; type: ADME, organism-based; details: rat, in vivo
Method in brief: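 Phase VI screen in male Sprague-Dawley rats dosed orally. MES protection and rotorod toxicity were scored as animals responding over animals tested at 0.25, 0.5, 1, 2 and 4 h.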

[11] = Anticonvulsant activity administered intraperitoneally in CF1 mice is the ability to protect the mice from MES(maximal electroshock seizure).; type: functional; details: Mus musculus, ip
[12] = Antiepileptic activity in male CF1 mice 30 min after administration measured in neurological toxicity (Tox) test at a dose of 100 mg/kg (no. of animals treated /protected); activity value is 0/8; type: functional, Mus musculus
[13] = Antiepileptic activity in male CF1 mice 4 hr after administration measured in maximum electroshock seizure(MES) test at a dose of 300 mg/kg (no. of animals treated /protected); activity value is 0/1; type: functional, Mus musculus
[14] = Antiepileptic activity in male CF1 mice 30 min after administration measured in neurological toxicity (Tox) test at a dose of 300 mg/kg (no. of animals treated /protected); activity value is 0/4; type: functional, Mus musculus
[15] = Antiepileptic activity in male CF1 mice 4 hr after administration measured in subcutaneous pentylenetetrazole (scMet) test at a dose of 300 mg/kg (no. of animals treated /protected); activity value is 0/1; type: functional, Mus musculus
[16] = Antiepileptic activity in male CF1 mice 30 min after administration measured in subcutaneous pentylenetetrazole (scMet) test at a dose of 300 mg/kg (no. of animals treated /protected); activity value is 0/1; type: functional, Mus musculus
[17] = Protective index was measured as TD50/ED50; type: ADME; details: read-out: PI
[18] = Antiepileptic activity in male CF1 mice 4 hr after administration measured in neurological toxicity (Tox) test at a dose of 300 mg/kg (no. of animals treated /protected); activity value is 0/2; type: functional, Mus musculus
[19] = Dose at which anticonvulsant activity was observed in mice; type: functional, Mus musculus
[20] = Antiepileptic activity in male CF1 mice 4 hr after administration measured in subcutaneous pentylenetetrazole (scMet) test at a dose of 100 mg/kg; activity value is 0/1; type: functional, Mus musculus
[21] = Antiepileptic activity in male CF1 mice 4 hr after administration measured in maximum electroshock seizure(MES) test at a dose of 300 mg/kg (no. of animals treated /protected); activity value is 1/1; type: functional, Mus musculus
[22] = Antiepileptic activity in male CF1 mice 30 min after administration measured in maximum electroshock seizure(MES) test at a dose of 300 mg/kg (no. of animals treated /protected); activity value is 0/1; type: functional, Mus musculus
[23] = Antiepileptic activity in male CF1 mice 4 hr after administration measured in subcutaneous pentylenetetrazole (scMet) test at a dose of 300 mg/kg; activity value is 0/1; type: functional, Mus musculus
[24] = as §3; type: ADME; details: CF1, mouse, in vivo, ip; method in brief: as §4
[25] = Antiepileptic activity in male CF1 mice 30 min after administration measured in neurological toxicity (Tox) test at a dose of 300 mg/kg (no. of animals treated /protected); activity value is 1/4; type: functional, Mus musculus
[26] = Antiepileptic activity in male CF1 mice 30 min after administration measured in maximum electroshock seizure(MES) test at a dose of 100 mg/kg (no. of animals treated /protected); activity value is 1/3; type: functional, Mus musculus
Rattus norvegicus [27] = assay: Dose reducing the seizure severity in rat cornea 1 hr after peroral administration; type: functional; details: po
Method in brief: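 Same corneal-kindled Sprague-Dawley rat procedure with the drug given po. Vehicles: 0.5% methylcellulose, 0.9% NaCl or corn oil. Single shock at the time of peak effect, scored on the modified Racine scale. ED50 by Litchfield-Wilcoxon, taken as the dose that reduced seizure severity by 50%.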

[28] = Time of peak anticonvulsant effect in CF1 MICE after ip administration.; type: functional, Mus musculus; method in brief: as §1
Rattus norvegicus [29] = assay: Intraperitoneal dose (25 mg/Kg) reducing rat corneal kindling 0.5 hr after administration.; type: functional
Method in brief: (§5)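 Sprague-Dawley rats (85–95 g initial weight) kindled by corneal stimulation (4 s, 8 mA) twice daily for 5 to 6 days, then once daily until 10 consecutive stage 5 seizures. Butacaine sulfate 1% applied to the cornea as a topical anaesthetic. After a vehicle shock and a 2-day shock-free period, drug given ip, then a single shock at the time of peak effect. Scored on the modified Racine scale (0–5).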

Rattus norvegicus [30] = assay: Average seizure score for the rat cornea 0.5 hr after intraperitoneal administration of 20 mg/Kg of compound; type: functional; method in brief: as §5
[31] = Dose protecting 50% of the mice from tonic hind limb extension at the time of […] after ip administration.; type: functional; details: Mus musculus, Hindlimb; method in brief: as §4
Rattus norvegicus [32] = assay: Intraperitoneal dose (0 mg/Kg) reducing rat corneal kindling 0.5 hr after administration.; type: functional; method in brief: as §5
[33] = Dose showing neurotoxicity in 50% of the at the time of peak neurotoxic effect in CF1 MICE after ip administration.; type: toxicity, organism-based; details: CF1, mouse, in vivo
Method in brief: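 CF1 male mice (ca. 24–34 g), dosed ip in 0.5% methylcellulose suspension. Neurotoxicity measured by the rotorod test at the time of peak neurotoxic effect. TD50 and confidence limits by the Litchfield-Wilcoxon method.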

Rattus norvegicus [34] = assay: Average seizure score for the rat cornea 0.5 hr after intraperitoneal administration of 15 mg/Kg of compound; type: functional; method in brief: as §5
Rattus norvegicus [35] = assay: Intraperitoneal dose (30 mg/Kg) reducing rat corneal kindling 0.5 hr after administration.; type: functional; method in brief: as §5
Rattus norvegicus [36] = assay: Average seizure score for the rat cornea 0.5 hr after intraperitoneal administration of 0 mg/Kg of compound; type: functional; method in brief: as §5
[37] = Dose elevating electroshock induced seizure by 20% in CF1 mice after ip administration.; type: functional, Mus musculus
Method in brief: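 In CF1 male mice (ca. 24–34 g), compound was given ip in 0.5% methylcellulose. The current giving hind limb extension in 50% of mice was found by the up-and-down method, with 15–25 mice per group and a vehicle control group run with each experimental group. At least three doses were tested. The dose raising threshold current by 20% was taken from a plot of dose against % threshold increase.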

Rattus norvegicus [38] = assay: Average seizure score for the rat cornea 0.5 hr after intraperitoneal administration of 30 mg/Kg of compound; type: functional; method in brief: as §5
Rattus norvegicus [39] = assay: Intraperitoneal dose (15 mg/Kg) reducing rat corneal kindling 0.5 hr after administration.; type: functional; method in brief: as §5
Rattus norvegicus [40] = assay: Intraperitoneal dose (20 mg/Kg) reducing rat corneal kindling 0.5 hr after administration.; type: functional; method in brief: as §5
[41] = Time of peak neurotoxic effect in CF1 MICE after ip administration.; type: ADME, organism-based; details: mouse, in vivo; method in brief: as §2
Rattus norvegicus [42] = assay: Dose reducing the seizure severity in rat cornea 0.5 hr after peroral administration.; type: functional; details: po
Method in brief: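 Sprague-Dawley rats (85–95 g initial) were kindled with 4 s, 8 mA corneal stimulations (butacaine anesthesia) to 10 consecutive stage 5 seizures. After a vehicle shock and a 2-day shock-free period, test drug was given ip or po and a single shock applied at time of peak effect. Seizures were scored on a modified Racine 0–5 scale. ED50 is the dose reducing severity by 50% (Litchfield–Wilcoxon).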

Compound | Activity [1] | TPE [2] | Activity [3] | Activity [4] | TPE [5] | Activity [7] | Activity [12] | Activity [13] | Activity [14] | Activity [15] | Activity [16] | Activity [18] | Dose [19] | further results
CC1(C)CC(O)=C/C(=N\c2ccccc2)C1 | 0 | 0.5 | 0 | 0 | 0.5 | 1 | 0 | 0 | 0 | 0 | 0 | 0 | <=100 mg kg-1 | TD50 [6]: 233 mg/kg; Activity [8]: 2; Activity [9]: 0; TD50 [10]: > 250 mg/kg; ED50 [11]: 109 mg/kg; selectivity ratio [17]: 2.1
CCc1ccc(NC2=CC(=O)C(C(=O)OC)C(C)C2)cc1 (stereo not given) | 0 |  | 0 | 0 |  |  | 0 |  |  |  |  |  | <=100 mg kg-1 | Activity [8]: 2; Activity [20]: 0
COC(=O)C1C(=O)C=C(NNc2ccccc2)CC1C (stereo not given) |  |  |  |  |  |  |  |  | 0 |  | 0 | 0 | >100 mg/kg | Activity [21]: 1; Activity [22]: 0; Activity [23]: 0
CC1CC(NCCc2ccccc2)=CC(=O)C1C(=O)NCCc1ccccc1 (stereo not given) |  |  |  |  |  |  |  |  | 0 | 0 | 0 | 0 | >100 mg/kg | Activity [21]: 1; Activity [22]: 0
COC(=O)C1C(O)=C/C(=N\Cc2ccccc2)CC1(C)C (stereo not given) |  | 0.5 |  |  | 1 | 1 |  | 0 |  | 0 | 0 | 0 | >100 mg/kg | ED50 [11]: 132 mg/kg; TD50 [24]: > 500 mg/kg; Activity [25]: 1; selectivity ratio [17]: 3.8
COC(=O)C1C(O)=C/C(=N\CCc2ccccc2)CC1(C)C (stereo not given) | 0 |  | 0 | 0 |  | 1 | 0 | 0 |  | 0 | 0 | 0 | <=100 mg kg-1 | Activity [26]: 1; Activity [9]: 0; Activity [25]: 1
COC(=O)C1C(=O)C=C(Nc2cc(OC)ccc2OC)CC1C (stereo not given) | 0 |  | 0 | 0 |  | 1 | 0 | 0 | 0 | 0 | 0 | 0 | <=100 mg kg-1 | Activity [26]: 1; Activity [9]: 0
NC(=O)N1c2ccccc2C=Cc2ccccc21 [CARBAMAZEPINE] |  | 0.25 |  |  | 0.25 |  |  |  |  |  |  |  |  | ED50 [11]: 8.8 mg/kg
O=C1CN=C(c2ccccc2Cl)c2cc([N+](=O)[O-])ccc2N1 [CLONAZEPAM] |  |  |  |  |  |  |  |  |  |  |  |  |  | ED50 (Rattus norvegicus [27]): 0.7 mg/kg
CCC1(c2ccccc2)C(=O)NC(=O)NC1=O [PHENOBARBITAL] |  |  |  |  |  |  |  |  |  |  |  |  |  | TPE [28]: 1; Reduction (Rattus norvegicus [29]): 70%; Average seizure score (Rattus norvegicus [30]): 1.7; ED50 [31]: 18 mg/kg; Reduction (Rattus norvegicus [32]): 0%; TD50 [33]: 92 mg/kg; Average seizure score (Rattus norvegicus [34]): 2.7; Reduction (Rattus norvegicus [35]): 74%; Average seizure score (Rattus norvegicus [36]): 5; Dose [37]: 3 mg/kg; Average seizure score (Rattus norvegicus [38]): 1.3; Reduction (Rattus norvegicus [39]): 47%; Reduction (Rattus norvegicus [40]): 68%; TPE [41]: 1
O=C1NC(=O)C(c2ccccc2)(c2ccccc2)N1 [PHENYTOIN] |  | 2 |  |  | 2 |  |  |  |  |  |  |  |  | ED50 (Rattus norvegicus [42]): > 100 mg/kg; TD50 [10]: > 3000 mg/kg

Reference: ChEMBL document CHEMBL1125497, “Synthesis and anticonvulsant activity of enaminones” (J Med Chem, 1992)
